Data taken from the RNAGym collection of RNA variant scans (doi:10.1126/science.aae0568).
This sample holds only a part of the variants without activity.

B1: tRNA (parent)
chain: GUUCCGUUGGCGUAAUGGUAACGCGUCUCCCUCCUAAGGAGAAGACUGCGGGUUCGAGUCCCGUACGGAACG

Variants of: B1
Assay: yeast fitness relative to wild type (ratio to wild type); higher = fitter; tRNA-Arg(CCU), competitive growth, 37 C, YPD
Outline: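 Variants of the tRNA-Arg(CCU) gene, chemically synthesised with a 3% per-site mutation rate at 69 sites, were placed at the native genomic locus in Saccharomyces cerevisiae. The pooled strains were competed in YPD at 37°C for 24 hours in six parallel replicates. Gene amplicons from the start population and from each end population were read by 100-nucleotide paired-end sequencing. Darwinian fitness relative to wild type came from changes in genotype frequencies; genotypes needed ≥ 100 starting reads, and estimates < 0.5 were set to 0.5.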

Variant	yeast fitness
U28G A36C G38C C49U	≤ 0.5
U28A U32C A70G	0.604
U28A G48A G58C C66G	≤ 0.5
U28A A57C C66G	≤ 0.5
C27U U28A	0.699
C27U U28C	0.903
C27U G50A G52A U59C C66U	0.53
U28A C61A	0.612
U28A C30A G67U	0.642
U28C G51A	0.773
U28C C61G G68C	≤ 0.5
U28A C34U C61U	0.554
C27U U47C A69U	0.838
C27U G38A C66A	0.645
U28A C62U	0.86
U28C A43U G48C C60G	≤ 0.5
U28C C33U C49G	≤ 0.5
U28C C31U A36G G63C	≤ 0.5
U28A C46G G56A	0.676
U28A C29G C33U C34G A42U U59C	≤ 0.5
C27U G51C U59C C62A	≤ 0.5

Variant	yeast fitness
U28C G52C U64A	≤ 0.5
U28A C31U A65U	0.546
U28C C55G C60A	≤ 0.5
U28A C33G A43C C61U A69U	≤ 0.5
U28A C30U C66U	≤ 0.5
U28C C29G C49U	≤ 0.5
U28A C49U C55G	≤ 0.5
U28A G50C	0.609
C27U G48A A70U	0.775
U28A G58A	0.913
U28A G58C	0.798
U28C U32A	0.754
U28C U32C	0.935
U28A C29G G44C A65U	0.935
U28C C31A	0.784
U28C C31G	0.907
C27U G38C G44C	0.531
U28C G41C G63A	≤ 0.5
U28A A45C C46G G67A	0.532
U28A A43U U53A	≤ 0.5
U28C G51A U59A A65C	≤ 0.5

Variant	yeast fitness
C27U U53A	0.628
U28A A45G C66U	0.538
U28C A70G	0.92
U28A C33A G51C A57C	≤ 0.5
U28A C33U C55G A70U	≤ 0.5
C27U G38A G48C	0.562
U28C C30U C49U	≤ 0.5
U28C C46U	0.911
U28A G58U A65C	≤ 0.5
U28C G48A C61G	0.548
U28C U32C C34U A45U A70U	0.584
U28C C33A A42C A45U	≤ 0.5
C27U G58C A69C	1.05
C27U G44A C49U G52A A57C	≤ 0.5
U28G A36G C66U	0.582
C27U U28A U32A C34U A36C C55A A70G	0.539
U28A A40U C62A	0.943
U28C C30U A45C G58A G67U	≤ 0.5
U28A A37G G41C	≤ 0.5
U28A A36G G52C	≤ 0.5
U28C A45G	0.948

Variant	yeast fitness
C27U U47A	0.721
C27U U47C	0.975
C27U U47G	0.621
U28C C30U U59C	≤ 0.5
U28A C46A C60U C66U	≤ 0.5
C27U G39C C49U G63C	≤ 0.5
U28C A42G A65G	0.598
U28A G38C G41A C46A	≤ 0.5
U28A A40U A69U	0.769
C27U G38A C61U C66A	≤ 0.5
C27U U28G C31A C46U	≤ 0.5
U28C A69U	0.893
C27U U35C A36G C49G	≤ 0.5
U28A G44C	0.813
U28C G48C U53C	0.553
U28C G63C U64A C66G	≤ 0.5
U28C C29U	0.806
C27U C62U A65U	0.718
U28A A42C C49G C62U	0.585
U28C C29U G63C A65U	≤ 0.5
U28C C34A C49G G51C	≤ 0.5
